Test results published in ChEMBL document CHEMBL1121883, “1-(Naphthylalkyl)-1H-imidazole derivatives, a new class of anticonvulsant agents” (J Med Chem, 1981).

Columns and labels:
[1] = (§1) Lethal dose was measured in mice after ip administration.; format: toxicity, organism-based; details: mouse, in vivo
In short: (§2)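 Male Simonsen ICR-derived mice (16-24 g), groups of three, given compound ip in increasing doses within a behavioral screen. Deaths counted on day 5, and LD50 estimated from 5-day survival. Quantal data analysed by the Litchfield-Wilcoxon method.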

Mus musculus [2] = test: Dose of compound causing a neurological deficit in 50% of mice after ip administration; format: functional
In short: (§3)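 Traction test in male Hilltop ICR-derived mice (19-30 g, groups of 8-10) just before electroshock, 15 min after ip or 30 min after oral dosing. Mice placed on a 16-gauge, 65-cm copper wire 40 cm above the table; deficit scored as failure to stay on for 10 s. ND50 with 95% limits by Litchfield-Wilcoxon.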

Mus musculus [3] = test: Compound was evaluated for anticonvulsant activity by maximal electroshock assay(MES) in mice after ip administration; format: functional
In short: (§4)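 Male Hilltop ICR-derived mice (19-30 g), groups of 8-10, dosed ip with compound or aqueous vehicle. After 15 min pretreatment, a transcorneal 60-Hz, 50 mA shock was given for 0.2 s. Just before the shock, each mouse was tested on a horizontal wire (10 s). Quantal data were analysed by Litchfield-Wilcoxon to give ED50 with 95% confidence limits.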

Mus musculus [4] = test: Anticonvulsant activity in mouse maximal electroshock assay following i.p. administration.; format: functional; details: ip; in short: as §4
Mus musculus [5] = test: Protective index is defined as ND50 (i.p.) divided by MES ED50(i.p.); format: functional
In short: (§5)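 Ratio of ND50 from the wire traction test to MES ED50, both measured by the same route (ip or oral) in the same animals. Quantal dose-response data for each were evaluated by Litchfield-Wilcoxon.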

Mus musculus [6] = test: Dose causing a neurological deficit in 50% of mice after ip administration.; format: functional; in short: as §3
Mus musculus [7] = test: Dose causing a neurological deficit in 50% of mice following p.o. administration.; format: functional; in short: as §3
Mus musculus [8] = test: compound was evaluated for anticonvulsant activity by maximal electroshock assay(MES) in mice after po administration.; format: functional
In short: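 Male Hilltop ICR-derived mice, 19-30 g, groups of 8-10, dosed orally with compound or aqueous vehicle. Transcorneal electroshock (50 mA, 60 Hz, 0.2 s) delivered 30 min after dosing, immediately after a wire-hang neurological test. ED50 with 95% confidence limits estimated from quantal data by Litchfield-Wilcoxon.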

Mus musculus [9] = test: Protective index defined as ND50 (p.o.) divided by MES ED50(op); format: functional; in short: as §5
Rattus norvegicus [10] = test: Compound was evaluated for anticonvulsant activity by maximal electroshock assay(MES) in rat after ip administration.; format: functional
Rattus norvegicus [11] = test: Dose of compound causing a neurological deficit in 50% of rat after ip administration.; format: functional
In short: (§6)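 Rats (Simonsen Sprague-Dawley-derived, 80-110 g, groups of 8-10) placed on a suspended 16-gauge, 65-cm copper wire just before electroshock. Deficit scored as inability to remain for 8 s. Pretreatment was 15 min ip or 30 min oral. Quantal data analysed by Litchfield-Wilcoxon to give ND50 with 95% limits.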

Mus musculus [12] = test: Compound was evaluated for anticonvulsant activity by maximal electroshock assay(MES) in mice after ip administration; 8-19; format: functional; in short: as §4
Rattus norvegicus [13] = test: Compound was evaluated for anticonvulsant activity by maximal electroshock assay(MES) in rat after ip administration; 2.9-19; format: functional
Mus musculus [14] = test: Compound was evaluated for anticonvulsant activity by maximal electroshock assay(MES) in mice after po administration; 60-147; format: functional
In short: (§7)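 Male Hilltop ICR-derived mice (19-30 g), groups of 8-10, given compound or aqueous vehicle orally. The transcorneal 60-Hz shock (50 mA, 0.2 s) followed a 30 min pretreatment and a wire-hang neurological check (10 s). ED50 and 95% confidence limits were obtained from quantal data by the Litchfield-Wilcoxon method.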

Rattus norvegicus [15] = test: Compound was evaluated for anticonvulsant activity by maximal electroshock assay(MES) in rat after po administration.; format: functional
In short: (§8)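 Male Simonsen Sprague-Dawley-derived rats, 80-110 g, groups of 8-10, dosed with compound or aqueous vehicle; pretreatment 15 min after ip or 30 min after oral dosing. Transcorneal electroshock, 150 mA, 60 Hz, 0.2 s, given after the wire test. ED50 with 95% confidence limits from quantal data by Litchfield-Wilcoxon.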

Mus musculus [16] = test: as §1; format: functional; in short: as §2
Rattus norvegicus [17] = test: Compound was evaluated for anticonvulsant activity by maximal electroshock assay(MES) in rat after ip administration; […]; format: functional
Mus musculus [18] = test: Compound was evaluated for anticonvulsant activity by maximal electroshock assay(MES) in mice after ip administration; 8-13; format: functional; in short: as §4
Rattus norvegicus [19] = test: Dose of compound causing a neurological deficit in 50% of rat after po administration.; format: functional; in short: as §6
Mus musculus [20] = test: Dose of compound causing a neurological deficit in 50% of mice after ip administration; 35-49; format: functional; in short: as §3
Rattus norvegicus [21] = test: Dose of compound causing a neurological deficit in 50% of rat after ip administration; 31-78; format: functional; in short: as §6
Rattus norvegicus [22] = test: Compound was evaluated for anticonvulsant activity by maximal electroshock assay(MES) in rat after po administration; 7.3-20; format: functional; in short: as §8
Mus musculus [23] = test: Dose of compound causing a neurological deficit in 50% of mice after po administration; 79-196; format: functional; in short: as §3
Mus musculus [24] = test: Compound was evaluated for anticonvulsant activity by maximal electroshock assay(MES) in mice after po administration; 23-40; format: functional; in short: as §7
Rattus norvegicus [25] = test: Compound was evaluated for anticonvulsant activity by maximal electroshock assay(MES) in rat after ip administration; 1.5-6.7; format: functional
Mus musculus [26] = test: Dose of compound causing a neurological deficit in 50% of mice after po administration; 82-1100; format: functional; in short: as §3
Rattus norvegicus [27] = test: Dose of compound causing a neurological deficit in 50% of rat after ip administration; 29-57; format: functional; in short: as §6
Mus musculus [28] = test: Compound was evaluated for anticonvulsant activity by maximal electroshock assay(MES) in mice after po administration; 13-23; format: functional; in short: as §7
Rattus norvegicus [29] = test: Compound was evaluated for anticonvulsant activity by maximal electroshock assay(MES) in rat after po administration; 4.5-19; format: functional; in short: as §8
Mus musculus [30] = test: Dose of compound causing a neurological deficit in 50% of mice after ip administration; 21-52; format: functional; in short: as §3

Question: For `O=C(Cn1ccnc1)c1cccc2ccccc12`, which LD50 [1] is on record?
Answer: Its LD50 is over 100 mg/kg.

Question: What does the source list for `CS(=O)(=O)C(Cn1ccnc1)c1ccc2ccccc2c1.Cl` (stereo not given)?
Answer: ND50 (Mus musculus [2]): >40 mg/kg; ED50 (Mus musculus [3]): > 40 mg/kg

Question: What does the source list for `CSC(Cn1ccnc1)c1ccc2ccccc2c1.Cl` (stereo not given)?
Answer: ED50 (Mus musculus [4]): 37 mg/kg; PI (Mus musculus [5]): 2.1; ND50 (Mus musculus [6]): 76 mg/kg

Question: With `Cl.c1ccc2cc(C3(Cn4ccnc4)SCCS3)ccc2c1` as the compound, how does the ND50 (Mus musculus [7]) read?
Answer: The ND50 was 125 mg/kg.

Question: And the PI (Mus musculus [5])?
Answer: Its PI is 2.4.

Question: What about the ND50 (Mus musculus [6]) of the same compound?
Answer: The ND50 was 64 mg/kg.

Question: And the ED50 (Mus musculus [8])?
Answer: Its ED50 is 70 mg/kg.

Question: And the PI (Mus musculus [9])?
Answer: The PI was 1.8.

Question: And the LD50 [1]?
Answer: The LD50 was over 30 mg/kg.

Question: For `Cl.c1ccc2cc(Cn3ccnc3)ccc2c1`, which ED50 (Mus musculus [4]) is on record?
Answer: The ED50 was 25 mg/kg.

Question: What about the ED50 (Rattus norvegicus [10]) of the same compound?
Answer: The ED50 was 6.2 mg/kg.

Question: What about the ND50 (Mus musculus [6]) of the same compound?
Answer: Its ND50 is 32 mg/kg.

Question: And the ND50 (Rattus norvegicus [11])?
Answer: The ND50 was 32 mg/kg.

Question: With `Cl.c1ccc2c(C3(Cn4ccnc4)SCCS3)cccc2c1` as the compound, how does the ED50 (Mus musculus [4]) read?
Answer: The ED50 was 26 mg/kg.

Question: And the PI (Mus musculus [5])?
Answer: The PI was 2.2.

Question: And the ND50 (Mus musculus [6])?
Answer: Its ND50 is 57 mg/kg.

Question: Which results are given for `Cl.c1ccc2cc(C3(Cn4ccnc4)SCCCS3)ccc2c1`?
Answer: ED50 (Mus musculus [4]): 65 mg/kg; PI (Mus musculus [5]): 1.4; LD50 [1]: > 100 mg/kg

Question: For `Br.CCc1ccc2cc(C(=O)Cn3ccnc3)ccc2c1`, which ED50 (Mus musculus [12]) is on record?
Answer: The ED50 was 12 mg/kg.

Question: And the ED50 (Rattus norvegicus [13])?
Answer: The ED50 was 5.5 mg/kg.

Question: And the ND50 (Mus musculus [7])?
Answer: The ND50 was over 100 mg/kg.

Question: What about the ED50 (Mus musculus [14]) of the same compound?
Answer: Its ED50 is 84 mg/kg.

Question: And the ED50 (Rattus norvegicus [15])?
Answer: The ED50 was over 30 mg/kg.

Question: What about the PI (Mus musculus [5]) of the same compound?
Answer: The PI was over 8.1.

Question: And the ND50 (Mus musculus [6])?
Answer: The ND50 was over 100 mg/kg.

Question: What about the PI (Mus musculus [9]) of the same compound?
Answer: Its PI is over 1.2.

Question: And the ND50 (Rattus norvegicus [11])?
Answer: The ND50 was over 100 mg/kg.

Question: What about the LD50 (Mus musculus [16]) of the same compound?
Answer: Its LD50 is over 100 mg/kg.

Question: For `Cl.c1ccc(CSC(Cn2ccnc2)(SCc2ccccc2)c2ccc3ccccc3c2)cc1`, which ED50 (Mus musculus [4]) is on record?
Answer: Its ED50 is over 100 mg/kg.

Question: What about the ND50 (Mus musculus [6]) of the same compound?
Answer: The ND50 was over 100 mg/kg.

Question: Which results are given for `Cl.c1ccc(SC(Cn2ccnc2)(Sc2ccccc2)c2ccc3ccccc3c2)cc1`?
Answer: ED50 (Mus musculus [4]): > 60 mg/kg; ND50 (Mus musculus [6]): >60 mg/kg

Question: For `CC(C)SC(Cn1ccnc1)(SC(C)C)c1ccc2ccccc2c1.Cl`, which ED50 (Mus musculus [4]) is on record?
Answer: Its ED50 is 86 mg/kg.

Question: And the PI (Mus musculus [5])?
Answer: Its PI is over 1.2.

Question: What about the ND50 (Mus musculus [6]) of the same compound?
Answer: Its ND50 is over 100 mg/kg.

Question: Which ED50 (Mus musculus [4]) does the source give for `CCCSC(Cn1ccnc1)(SCCC)c1ccc2ccccc2c1.Cl` here?
Answer: The ED50 was over 100 mg/kg.

Question: And the ND50 (Mus musculus [6])?
Answer: The ND50 was over 100 mg/kg.

Question: And the LD50 [1]?
Answer: Its LD50 is over 100 mg/kg.

Question: What does the source list for `COC(Cn1ccnc1)c1ccc2ccccc2c1.Cl` (stereo not given)?
Answer: ED50 (Rattus norvegicus [17]): 3.8 mg/kg; ED50 (Mus musculus [18]): 10 mg/kg; ND50 (Rattus norvegicus [19]): >100 mg/kg; ND50 (Mus musculus [20]): 42 mg/kg; ND50 (Rattus norvegicus [21]): 46 mg/kg; ED50 (Rattus norvegicus [22]): 13 mg/kg; PI (Mus musculus [5]): 4.2; ND50 (Mus musculus [23]): 110 mg/kg; ED50 (Mus musculus [24]): 28 mg/kg; PI (Mus musculus [9]): 3.9

Question: With `Cl.c1ccc2cc(C3(Cn4ccnc4)OCCO3)ccc2c1` as the compound, how does the ED50 (Rattus norvegicus [25]) read?
Answer: Its ED50 is 4.5 mg/kg.

Question: What about the ND50 (Mus musculus [26]) of the same compound?
Answer: The ND50 was 173 mg/kg.

Question: What about the ND50 (Rattus norvegicus [27]) of the same compound?
Answer: Its ND50 is 41 mg/kg.

Question: What about the ED50 (Mus musculus [28]) of the same compound?
Answer: The ED50 was 18 mg/kg.

Question: What about the ND50 (Rattus norvegicus [19]) of the same compound?
Answer: Its ND50 is over 300 mg/kg.

Question: And the ED50 (Rattus norvegicus [29])?
Answer: Its ED50 is 10 mg/kg.

Question: And the ND50 (Mus musculus [30])?
Answer: Its ND50 is 31 mg/kg.

Question: And the LD50 (Mus musculus [16])?
Answer: Its LD50 is over 100 mg/kg.
